As usually defined, the MIC is the smallest concentration in the dilution series that meets the test's criterion for growth inhibition.

The test system of experiment [1] is Candida albicans. The experiment can be described thus: Antifungal activity against Candida albicans assessed as inhibition zone diameter […] by agar dilution method. It counts as functional. An outline of the steps:
(§1)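 Compounds in DMSO placed in punched wells on Sabouraud agar (peptone, glucose, agar, pH 5.7) lawned with saline spore suspension. Plates pre-dried 1 h at 37 °C. Controls in triplicate, incubation at 37 °C for 3-4 days, then inhibition zone diameter read in mm. Amphotericin B reference.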
Background: In agar dilution the substance is mixed into plates at graded concentrations.

The subject of the next experiment is Escherichia coli. In words: Antibacterial activity against Escherichia coli ATCC 25922 after 24 hrs by broth dilution technique. It counts as functional. Particulars: ATCC 25922, 24 h. An outline of the steps:
(§2)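 MIC by broth dilution in nutrient broth with logarithmic serial twofold dilutions of compound. Inoculum approx. 5×10^5 c.f.u actively dividing bacteria. Incubated 24 h at 37 °C, growth monitored visually and spectrophotometrically. MIC taken as the lowest concentration (highest dilution) arresting growth. Ciprofloxacin reference.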
(In broth dilution the organism is exposed to a series of concentrations in liquid medium.)

The test system of experiment [2] is Staphylococcus aureus. In words: Antibacterial activity against Staphylococcus aureus ATCC 25923 assessed as inhibition zone diameter after 24 hrs […]. Type of experiment: functional. An outline of the steps: (§3)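 Disc diffusion on nutrient agar. Inoculum 1-2 × 10^7 c.f.u/ml (0.5 McFarland) spread over the plate surface. Sterile 6.25 mm filter-paper discs soaked in a known concentration of compound. Solvent and growth controls included. Plates incubated inverted 24 h at 37 °C, then inhibition zone diameter measured in mm. Ciprofloxacin reference.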

Experiment [3] concerns Aspergillus fumigatus. The experiment can be described thus: Antifungal activity against Aspergillus fumigatus assessed as inhibition zone diameter […] by agar dilution method. Type of experiment: functional. An outline of the steps:
as §1

The subject of experiment [4] is Streptococcus pyogenes. The experiment can be described thus: Antibacterial activity against Streptococcus pyogenes after 24 hrs by broth dilution technique. Type of experiment: functional. An outline of the steps: as §2
Experiment [5] deals with Pseudomonas aeruginosa. The experiment can be described thus: Antibacterial activity against Pseudomonas aeruginosa ATCC 27853 assessed as inhibition zone diameter after 24 hrs […]. It counts as functional. An outline of the steps:
as §3

Experiment [6] deals with Streptococcus pyogenes. The experiment can be described thus: Antibacterial activity against Streptococcus pyogenes assessed as inhibition zone diameter after 24 hrs by disc diffusion method. For orientation: A growth-free zone around the sample is the usual read-out of agar diffusion tests.
In experiment [7] the test system is Klebsiella pneumoniae. The experiment can be described thus: Antibacterial activity against Klebsiella pneumoniae after 24 hrs by broth dilution technique. It counts as functional. An outline of the steps: as §2
In experiment [8] the test system is Aspergillus fumigatus. The experiment can be described thus: Antifungal activity against Aspergillus fumigatus after 48 hrs […]. Type of experiment: functional.
Experiment [9] has as its system Talaromyces marneffei. The experiment can be described thus: Antifungal activity against Penicillium marneffei assessed as inhibition zone diameter […] by agar dilution method. It counts as functional. An outline of the steps: as §1
The subject of experiment [10] is Pseudomonas aeruginosa. The experiment can be described thus: Antibacterial activity against Pseudomonas aeruginosa ATCC 27853 after 24 hrs by broth dilution technique. Particulars: ATCC 27853, 24 h. Type of experiment: functional. The gist of the method: as §2
Experiment [11] relates to Aspergillus flavus. The experiment can be described thus: Antifungal activity against Aspergillus flavus after 48 hrs […]. Type of experiment: functional.
Experiment [12] relates to Klebsiella pneumoniae. In words: Antibacterial activity against Klebsiella pneumoniae assessed as inhibition zone diameter after 24 hrs […]. It counts as functional. An outline of the steps: as §3
For experiment [13], the system named is Aspergillus flavus. In words: Antifungal activity against Aspergillus flavus assessed as inhibition zone diameter […] by agar dilution method. It counts as functional. The gist of the method: as §1
For experiment [14], the system named is Candida albicans. The experiment can be described thus: Antifungal activity against Candida albicans after 48 hrs […]. Type of experiment: functional.
In experiment [15] the test system is Talaromyces marneffei. The experiment can be described thus: Antifungal activity against Penicillium marneffei after 48 hrs […]. It counts as functional.
Experiment [16] deals with Trichophyton mentagrophytes. The experiment can be described thus: Antifungal activity against Trichophyton mentagrophytes assessed as inhibition zone diameter […] by agar dilution method. Type of experiment: functional. The gist of the method: as §1
Experiment [17] relates to Staphylococcus aureus. The experiment can be described thus: Antibacterial activity against Staphylococcus aureus ATCC 25923 after 24 hrs by broth dilution technique. Type of experiment: functional. To be noted: ATCC 25923, 24 h. An outline of the steps:
as §2

Experiment [18] relates to Trichophyton mentagrophytes. The experiment can be described thus: Antifungal activity against Trichophyton mentagrophytes after 48 hrs […]. Type of experiment: functional.

Molecules are shown by their SMILES. ≈ marks a conversion by molar mass, not a printed value.

As to `Nn1c(SCC(=O)Nc2ccc(F)c(Cl)c2)nnc1-c1cc(F)c(Cl)cc1Cl`, the “inhibition zone (IZ)” value with Candida albicans [1] is recorded as 15 mm; in the experiment with Staphylococcus aureus [2], 24 mm; in the experiment on Aspergillus fumigatus [3] it was 16 mm; in the experiment on Pseudomonas aeruginosa [5] it was 31 mm; in the experiment on Streptococcus pyogenes [6], 23 mm; in the experiment with Talaromyces marneffei [9], 20 mm. In addition, the “inhibition zone (IZ)” value in the experiment with Klebsiella pneumoniae [12] was found to be 20 mm; in the experiment on Aspergillus flavus [13], 8 mm; in experiment [16], 11 mm. For the same compound, the minimum inhibitory concentration (MIC) against Escherichia coli amounted to 6.25 µg/mL (≈ 13.4 µM); in the experiment on Streptococcus pyogenes [4], 6.25 µg/mL (≈ 13.4 µM); against Klebsiella pneumoniae [7], 6.25 µg/mL (≈ 13.4 µM); against Aspergillus fumigatus [8], 12.5 µg/mL (≈ 26.9 µM); with Pseudomonas aeruginosa [10], 6.25 µg/mL (≈ 13.4 µM); in the experiment on Aspergillus flavus [11], 25 µg/mL (≈ 53.8 µM). In addition, the minimal inhibitory concentration (MIC) in the experiment on Candida albicans [14] is 12.5 µg/mL (≈ 26.9 µM); against Talaromyces marneffei [15], 6.25 µg/mL (≈ 13.4 µM); against Staphylococcus aureus [17], 6.25 µg/mL (≈ 13.4 µM); in experiment [18], 12.5 µg/mL (≈ 26.9 µM).

As for `Cc1cccc(C)c1NC1=Nn2c(nnc2-c2cc(F)c(Cl)cc2Cl)SC1`, the “inhibition zone (IZ)” value with Candida albicans [1] turned out to be 15 mm; with Staphylococcus aureus [2], 23 mm; with Aspergillus fumigatus [3], 10 mm; with Pseudomonas aeruginosa [5], 15 mm; with Streptococcus pyogenes [6], 21 mm; with Talaromyces marneffei [9], 12 mm. Moreover, the results for the “inhibition zone (IZ)” value (in the experiment with Klebsiella pneumoniae [12]; in the experiment on Aspergillus flavus [13]; in experiment [16]) were 12 mm, 24 mm and 19 mm, respectively. The minimal inhibitory concentration (MIC) against Escherichia coli was 12.5 µg/mL (≈ 29.6 µM); against Streptococcus pyogenes [4] it was 6.25 µg/mL (≈ 14.8 µM); in the experiment on Klebsiella pneumoniae [7], 12.5 µg/mL (≈ 29.6 µM); against Aspergillus fumigatus [8], 25 µg/mL (≈ 59.2 µM); in the experiment with Pseudomonas aeruginosa [10] it was 6.25 µg/mL (≈ 14.8 µM); against Aspergillus flavus [11] it was 6.25 µg/mL (≈ 14.8 µM). Moreover, the MIC is 12.5 µg/mL (≈ 29.6 µM) against Candida albicans [14], 12.5 µg/mL (≈ 29.6 µM) in the experiment with Talaromyces marneffei [15], 6.25 µg/mL (≈ 14.8 µM) against Staphylococcus aureus [17] and 6.25 µg/mL (≈ 14.8 µM) in experiment [18].

For `Fc1cc(-c2nnc3n2N=C(Nc2ccc(Cl)cc2)CS3)c(Cl)cc1Cl`, the “inhibition zone (IZ)” value in the experiment on Candida albicans [1] was determined as 16 mm; with Staphylococcus aureus [2], 24 mm; in the experiment on Aspergillus fumigatus [3], 18 mm; in the experiment on Pseudomonas aeruginosa [5] it was 32 mm; in the experiment on Streptococcus pyogenes [6], 25 mm; with Talaromyces marneffei [9], 15 mm. Also, the “inhibition zone (IZ)” value in the experiment with Klebsiella pneumoniae [12] stood at 20 mm; in the experiment on Aspergillus flavus [13], 20 mm; in experiment [16] it was 11 mm. Further, the minimum inhibitory concentration (MIC) against Escherichia coli, in the experiment with Streptococcus pyogenes [4], against Klebsiella pneumoniae [7], in the experiment with Aspergillus fumigatus [8], in the experiment on Pseudomonas aeruginosa [10] and against Aspergillus flavus [11] was 6.25 µg/mL (≈ 14.6 µM) in each case. Moreover, the MIC in the experiment on Candida albicans [14] was 6.25 µg/mL (≈ 14.6 µM); against Talaromyces marneffei [15] it was 12.5 µg/mL (≈ 29.2 µM); with Staphylococcus aureus [17], 6.25 µg/mL (≈ 14.6 µM); in experiment [18] it was 12.5 µg/mL (≈ 29.2 µM).

As for `Fc1cc(-c2nnc3n2N=C(Nc2ccccc2C(F)(F)F)CS3)c(Cl)cc1Cl`, the “inhibition zone (IZ)” value with Candida albicans [1] is listed as 18 mm; with Staphylococcus aureus [2] it was 22 mm; in the experiment on Aspergillus fumigatus [3], 21 mm; with Pseudomonas aeruginosa [5], 30 mm; in the experiment with Streptococcus pyogenes [6] it was 23 mm; in the experiment with Talaromyces marneffei [9], 21 mm. For the same compound, the “inhibition zone (IZ)” value came out at 21 mm in the experiment on Klebsiella pneumoniae [12], 21 mm in the experiment on Aspergillus flavus [13] and 17 mm in [16]. The MIC against Escherichia coli, with Streptococcus pyogenes [4], in the experiment on Klebsiella pneumoniae [7], in the experiment with Aspergillus fumigatus [8], in the experiment on Pseudomonas aeruginosa [10] and in the experiment on Aspergillus flavus [11] was 6.25 µg/mL (≈ 13.5 µM) in each case. The minimum inhibitory concentration (MIC) (in the experiment with Candida albicans [14]; in the experiment with Talaromyces marneffei [15]; against Staphylococcus aureus [17]; in [18]) was 6.25 µg/mL (≈ 13.5 µM) in each case.
